Screening data (PubChem)
In the library only some 3.5% were active in any assay of this set; here they are far more common.
HIV Env fusion: blocks HIV Env-driven cell-cell fusion; HeLa-JRFL Env/CEM21 cell fusion, luciferase; inhibition, % at 12.3 µM; 360,000 tested, 1.1% active; AID 651610;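 active means mean replicate inhibition score of at least 50 and every replicate individually at or above 50; inconclusive means only one of the two criteria met; inactive means mean below 50 and not all replicates reaching 50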;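 further: 0% = plate neutral controls and 100% = maraviroc near 300 nM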
ERAP1 inh: ERAP1 (human) enzyme inhibition. recombinant ERAP1, Leu-AMC fluorescence, 60 min. inhibition, % at 10.7 µM. 340,000 tested, 0.15% active. AID 652197;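 active means mean replicate inhibition of at least 30%, or all replicates individually reaching that 30% level; inactive means mean below 30% and not every replicate reaching it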;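 further: 0% = neutral control wells and 100% = L-leucinethiol positive control wells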
Target sequence (Q9NZ08 whole entry, looked up): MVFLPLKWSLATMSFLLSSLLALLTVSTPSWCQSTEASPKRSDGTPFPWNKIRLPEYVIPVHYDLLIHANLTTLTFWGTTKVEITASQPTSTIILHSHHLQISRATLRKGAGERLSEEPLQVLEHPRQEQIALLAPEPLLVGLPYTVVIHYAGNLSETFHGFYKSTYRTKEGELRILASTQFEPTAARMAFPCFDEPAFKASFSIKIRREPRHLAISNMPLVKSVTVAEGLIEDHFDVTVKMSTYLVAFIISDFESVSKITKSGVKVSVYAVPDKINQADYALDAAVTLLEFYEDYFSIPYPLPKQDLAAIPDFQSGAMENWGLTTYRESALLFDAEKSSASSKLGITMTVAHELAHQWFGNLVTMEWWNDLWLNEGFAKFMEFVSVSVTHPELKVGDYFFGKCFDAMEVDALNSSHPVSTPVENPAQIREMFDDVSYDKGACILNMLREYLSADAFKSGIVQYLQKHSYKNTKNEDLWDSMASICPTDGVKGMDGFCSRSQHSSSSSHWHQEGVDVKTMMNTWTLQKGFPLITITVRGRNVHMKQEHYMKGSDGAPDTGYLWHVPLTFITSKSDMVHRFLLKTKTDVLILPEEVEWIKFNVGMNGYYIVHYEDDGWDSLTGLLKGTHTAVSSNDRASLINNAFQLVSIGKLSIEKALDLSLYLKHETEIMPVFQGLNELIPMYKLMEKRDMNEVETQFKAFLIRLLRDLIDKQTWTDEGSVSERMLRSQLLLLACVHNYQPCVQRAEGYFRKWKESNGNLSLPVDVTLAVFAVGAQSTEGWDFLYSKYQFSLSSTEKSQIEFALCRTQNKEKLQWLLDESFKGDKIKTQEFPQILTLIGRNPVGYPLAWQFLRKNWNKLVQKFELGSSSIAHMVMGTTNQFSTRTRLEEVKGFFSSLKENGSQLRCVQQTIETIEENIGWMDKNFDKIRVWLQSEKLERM
esBAF inh: blocks esBAF chromatin remodeling in mouse ES cells. reporter increase, % at 12.5 µM. 350,000 tested, 2% active. AID 602393. Bmi1-luciferase knock-in reporter, 24 h; 100% = twice the neutral-well signal; in the data active means activation above about 40%; inconclusive means no clear call, values can overlap the other calls;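 further: 0% = median of the plate's neutral control wells and 100% = double that signal; a rise in the Bmi1 reporter signal indicates esBAF inhibition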
MITF TRPM1 HTS: increases MITF-driven TRPM1 promoter luciferase signal; SK-MEL-5 TRPM1-promoter luciferase, 24 h; % of positive control, neutral wells = 0; activation, % at 12.5 µM; 300,000 tested, 0.75% active; AID 588334;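 active means mean activation of at least 80% with every replicate also reaching 80%; inconclusive means mean reaches 80% but some replicate falls short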;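 further: 0% = neutral control wells and 100% = parthenolide positive control wells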
Cneo AK release: causes C. neoformans cell lysis; adenylate kinase release luminescence, 4 h; normalised: neutral wells 0, clomiphene wells 100; lysis activity, % at 15 µM; 360,000 tested, 0.2% active; AID 651654;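 active means mean lysis activity across replicates of at least 80%, whatever share of replicates individually reach that level; inactive means mean lysis activity below 80%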
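Test system: log-phase Cryptococcus neoformans yeast cells; Quantity: yeast cell density of 5 × 10^6 cells/mL; Buffer or medium: YPD; Doses: single compound concentration per well; Timing: 4 h at 37 °C static, read 1 h later; Measured by: AK luminescence; Read-out basis: lysis from increased AK signal; Control set: Clomiphene as positive control.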
Wnt act: Wnt/beta-catenin pathway activation | Wnt/beta-catenin reporter cell assay, activator, plate reader | activation, % at 9.35 µM | 300,000 tested, 1.2% active | AID 743398; in the data active means activation above about 30%, passing the limit was not always enough; inconclusive means no clear call, values can overlap the other calls;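 further: 0% = neutral control wells and 100% = positive control wells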
* hit, by the source's call; i = inactive; ? = inconclusive; . = no result shown; [ ] = dose if it differs, or a comment.

SMILES	HIV Env fusion	ERAP1 inh	esBAF inh	MITF TRPM1 HTS	Cneo AK release	Wnt act
O=C(CSc1nnc(-c2ccc(O)cc2)o1)N1CCOCC1	-94.1	.	24.4	.	0.0	.
CC(=O)Oc1cccc(NC(=O)c2ccc3c(c2)C(=O)N(CC(C)C)C3=O)c1	-11.0	0.6	44.0*	2.2	-7.5	26.8
CCCCc1ccc(Nc2ncnc3nc[nH]c23)cc1	-81.4	1.3	8.9	104.9*	-4.3	25.1
COc1cccc(C(=O)Nc2ccc3c(c2)C(=O)N(C)[C@@H]2CC[C@H](CC(=O)NCc4ccc(F)cc4)O[C@@H]2CO3)c1	12.5[16.7 µM]	.	4.7	.	39.4	.
Cc1cccc(NC(=O)NC2CCCCCCC2)c1	-88.1	-1.1	62.2*	36.3	1.0	20.5
COc1ccc(NC(=O)N[C@H]2CC[C@@H](CCNC(=O)Nc3cc(F)ccc3F)O[C@@H]2CO)cc1	.	.	4.2	.	.	.
[O-][n+]1ccccc1/C=C/c1ccccc1	-2.7	-0.9	.	7.8	.	0.0
Nc1cc(C(=O)OCC(=O)N2CCCC2=O)ccc1Cl	66.5*	-6.0	6.5	8.8	0.0	-2.8
O=C(CSCc1ccccc1)Nc1ccc2c(c1)OCO2	.	.	33.4	67.9	-2.6	.
C[C@H]1CN([C@@H](C)CO)C(=O)Cc2cc(NC(=O)C3CCCCC3)ccc2O[C@H]1CN(C)Cc1ccc(C(=O)O)cc1	-0.5[16.7 µM]	-2.5	-4.4	.	8.7	.
O=C(COC(=O)C12CC3CC(CC(O)(C3)C1)C2)Nc1ccc(Cl)cc1F	.	-2.7	16.5	93.0*	-1.0	22.8
C/C(=N\NC(=O)c1nnn(-c2nonc2N)c1CN(C)c1ccccc1)c1cccnc1	-23.8	0.8	-5.5	-0.7	0.6	34.3*
Oc1ccc2ccccc2c1C=NCc1ccccc1	2.6	-2.0	.	-17.5	.	2.8
CCCCC(=O)NC(=S)Nc1cccc(C(=O)O)c1	-8.2	-3.0	44.0*	-0.8	-17.7	-0.1
C=C1CCN([C@@H](Cc2ccccc2)C(=O)NCCC(C)C)S(=O)(=O)c2ccccc21	83.7*	.	-10.7	4.9	0.1	-1.0
CC(=O)Nc1cccc(NC(=O)C(=O)c2cn(CC(=O)N3CCCC3)c3ccccc23)c1	-55.0	-1.2	47.2*	.	0.4	.
COc1ccc(/C=C2\CCC(C3CCCC3)C2=O)cc1 (stereo unspecified)	-36.8	-10.4	56.3*	97.7*	-2.2	-1.0
CN(C(=O)CSc1ccc2c(c1)OCCO2)c1ccccc1	-47.6	0.5	60.5*	76.5	0.1	26.7
COc1ccc(Br)cc1Cn1nnc(C(=O)Nc2ccc3c(c2)OCCO3)c1N	-36.6	1.7	12.9	-1.0	-25.0	-1.6
COC(=O)c1cc(C)nc(Nc2nc(C(N)Cc3ccc(Cl)cc3)cs2)n1 (stereo unspecified)	-2.5	1.9	1.1	.	-9.6	641.5*
Cc1ccc(NC(=S)Nc2cccc3cnccc23)cc1	-2.3	5.6	68.3*	-10.7	-1.9	26.2
CC(C)c1ccc(NC(=O)c2ccccc2NC(=O)C2CC=CCC2C(=O)O)cc1 (stereo unspecified)	-28.0	-1.7	51.3*	46.7	-3.0	14.7
COc1ccc(NC(=O)Nc2ccc3c(c2)C(=O)N([C@H](C)CO)C[C@@H](C)[C@@H](CN(C)S(=O)(=O)c2ccc(Cl)cc2)OCCCC[C@H](C)O3)cc1	-22.4[16.7 µM]	-1.2	1.3	.	96.3*	.
O=C(CSc1ncc(-c2ccccc2)[nH]1)Nc1ccccc1	.	-0.5	4.5	-6.9	-0.9	2.0
CNC(=O)C[C@@H]1CC[C@@H]2[C@H](COc3ccc(NC(=O)Nc4ccc(F)c(F)c4)cc3C(=O)N2C)O1	2.2[16.7 µM]	1.4	1.3	.	-4.3	.
SMILES	HIV Env fusion	ERAP1 inh	esBAF inh	MITF TRPM1 HTS	Cneo AK release	Wnt act
Cc1cc(C)c2[nH]c(O)c(N=Nc3ccc(C(=O)O)cc3)c2c1	-16.2	0.2	47.3*	-2.2	0.9	1.3
C/C(=N\NC(=O)c1ccncc1)c1cccs1	-0.5	1.4	.	13.4	.	-1.3
C[C@@]12C(=O)N(c3cccc(F)c3)C(=O)N1[C@H](c1ccc(Cl)cc1)[C@@H]1C(=O)N(C3CCCCC3)C(=O)[C@@H]12	0.6	.	3.5	9.4	-1.4	-2.6
COc1ccc(CCNc2ncnc3cc(OC)c(OC)cc23)cc1OC	6.4	-2.4	-17.0	-10.9	.	-1.4
C#C[C@]1(O)CC[C@H]2[C@@H]3CCc4cc(O)ccc4[C@H]3CC[C@@]21C	-74.5	-0.5	6.3	-1.2	4.4	-1.6
O=C(Nc1ccc(Cl)cc1)c1cc2c(cc1O)[nH]c1ccccc12	62.3*	-3.5	-23.2	-6.3	0.9	-0.1
Cc1cccc2sc(N(CCCN(C)C)C(=O)c3ccc4ncsc4c3)nc12	-22.4	76.2*	30.0	33.9	1.3	-2.0
COc1ccc2c(=O)c(N3C(=O)c4ccccc4C3=O)c(C)oc2c1	.	8.2	1.5	5.3	1.6	-1.2
Cc1ccc(OCc2cc(C(=O)N(C)CC3CCOCC3)no2)cc1C	-88.0	-0.5	68.6*	95.9*	0.5	17.3
O=C(CCSc1ccc(Cl)cc1)N1CCN(c2ncccn2)CC1	.	.	42.1*	37.3	-1.3	.
O=C(N[C@@H]1CC[C@@H](CCNC(=O)C2CCCC2)O[C@@H]1CO)c1ccccn1	-2.5[16.7 µM]	0.7	-2.2	.	-1.8	.
C[C@H]1CCCCO[C@@H](CN(C)Cc2ccncc2)[C@@H](C)CN([C@@H](C)CO)C(=O)c2cc(NS(=O)(=O)c3ccc(F)cc3)ccc2O1	18.0[16.7 µM]	-1.2	1.0	.	-1.1	.
CCC(C)(C)NC(=O)C(c1ccccc1F)N(Cc1ccco1)C(=O)c1csnn1 (stereo unspecified)	52.7*	.	-4.1	3.0	-2.7	.
CCN(CC(=O)Nc1c(F)cccc1F)C(=O)Cn1c(=O)cnc2ccccc21	.	0.8	-7.5	-0.5	0.4	0.8
C[C@H](CO)N1C[C@H](C)[C@H](CN(C)S(=O)(=O)c2cccc(C#N)c2)OCc2ccccc2-c2c(n(C)c3ccccc23)C1=O	56.9*[16.7 µM]	0.2	5.6	.	1.0	.
COc1ccc(N2C(=O)N3[C@H](c4ccc(Cl)cc4)[C@@H]4C(=O)N(C5CCCCC5)C(=O)[C@@H]4[C@]3(C)C2=O)cc1	85.3*	2.2	12.8	23.1	-0.3	-5.1
COc1ccc(-c2cc(C(=O)NCC3CCCO3)on2)cc1OC (stereo unspecified)	-6.7	-2.5	4.2	7.6	0.9	0.4
Cc1ccc(C(=O)Nc2cccc(C(=O)NC3CCCCC3)c2)cc1	2.6	-4.7	2.6	-3.5	3.6	2.1
COc1ccc(-c2nc(CS(=O)CC(=O)NCc3ccco3)c(C)o2)cc1OC (stereo unspecified)	72.8*	3.6	-1.8	.	-0.8	11.1
O=C(C[C@@H]1CC[C@@H](NC(=O)Cc2ccccn2)[C@@H](CO)O1)NCCc1ccncc1	-21.5[16.7 µM]	2.0	-0.5	.	-28.7	.
O=C(CSc1nnnn1-c1ccc(Cl)cc1)NC(=O)Nc1ccc2c(c1)OCCO2	-58.9	.	56.1*	75.6	-0.2	38.4*
O=C(CCn1c(=O)oc2ccccc21)N1CCOCC1	-21.6	.	-9.1	.	0.4	.
Cc1ccc(N/C=C/C(=O)c2ccc(C)cc2)cc1	.	.	1.7	63.2	1.7	.
C[C@H]1CN([C@@H](C)CO)S(=O)(=O)c2ccc(C3=CCCC3)cc2O[C@H]1CN(C)Cc1ccccc1	56.7*[16.7 µM]	2.8	-3.3	.	13.2	.
NC(=O)NCCC1=CCCCC1	-27.1	.	0.2	.	-0.7	-4.8
CCC(=O)Nc1ccc2c(c1)C(=O)N(C)C[C@@H](OC)[C@@H](C)CN(C(=O)NC(C)C)[C@H](C)CO2	.	-0.4	0.7	.	-0.1	.
CCCN1[C@@H]2c3ccc(-c4ccc(F)cc4)c(=O)n3C[C@H]1[C@H](CO)[C@H]2C(=O)NCCc1cn(C)cn1	.	3.3	4.2	.	-1.5	.
Cc1ccc(S(=O)(=O)Nc2ccc3c(c2)C(=O)N([C@@H](C)CO)C[C@@H](C)[C@@H](CN(C)Cc2ccc4c(c2)OCO4)O3)cc1	.	2.9	0.1	.	1.9	.
O=C(Cc1ccncc1)N[C@H]1CC[C@@H](CCn2cc(-c3ccccc3F)nn2)O[C@@H]1CO	71.9*[16.7 µM]	2.0	0.8	.	0.9	.
